Activity calls are given as the source filed them. The rule behind the calls is not given here.
Legend:
[1] = target: T1, Prostaglandin G/H synthase 1 (Ovis aries) (UniProt P05979); assay: Inhibition of ovine COX1-mediated 12-HHT formation assessed as remaining activity at 10 uM preincubated for 5 mins before arachidonic acid addition by HPLC analysis
T1 sequence (whole entry): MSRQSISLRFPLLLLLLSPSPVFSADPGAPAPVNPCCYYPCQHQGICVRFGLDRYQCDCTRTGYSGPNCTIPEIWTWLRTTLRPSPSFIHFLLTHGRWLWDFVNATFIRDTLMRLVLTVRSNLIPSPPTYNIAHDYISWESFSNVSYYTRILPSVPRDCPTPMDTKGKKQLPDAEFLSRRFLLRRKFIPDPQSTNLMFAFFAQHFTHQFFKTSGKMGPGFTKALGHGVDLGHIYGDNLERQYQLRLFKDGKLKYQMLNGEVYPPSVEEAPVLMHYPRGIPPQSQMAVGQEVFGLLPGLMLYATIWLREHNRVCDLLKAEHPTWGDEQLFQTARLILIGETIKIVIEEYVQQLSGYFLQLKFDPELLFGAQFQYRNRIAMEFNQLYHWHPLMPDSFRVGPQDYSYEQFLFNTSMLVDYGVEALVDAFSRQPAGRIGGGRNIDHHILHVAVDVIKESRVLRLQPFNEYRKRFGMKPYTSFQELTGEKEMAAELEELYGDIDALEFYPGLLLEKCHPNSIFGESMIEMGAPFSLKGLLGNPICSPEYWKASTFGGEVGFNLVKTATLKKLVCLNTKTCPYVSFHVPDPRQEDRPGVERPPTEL
Method in brief: (§1)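 Cell-free enzyme assays. Data given either as IC50 or as remaining enzyme activity at 10 µM test concentration.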

[2] = Cytotoxicity against CHO cells assessed as cell viability up to 30 uM after 24 hrs by alamar blue assay; assay type: cell-based, Cricetulus griseus; conditions: chinese hamster, read-out: Activity
[3] = target: T2, Presenilin-1 (Homo sapiens, UniProt P49768); assay: Inhibition of wild-type human presenilin-1 stably overexpressed in CHO cells co-expressing wild-type human amyloid precursor protein assessed as inhibition of amyloid beta 42 formation after 24 hrs by ELISA; assay type: cell-based
[4] = target: Neurogenic locus notch homolog protein 1 (Homo sapiens, UniProt P46531); assay: Inhibition of NOTCH-1 signaling (unknown origin) expressed in CHO cells at 5 to 50 uM after 24 hrs by dual luciferase reporter gene assay; assay type: cell-based
Method in brief: (§2)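 Dual luciferase Notch reporter read-out in CHO cells. Test compounds were run at 5–50 µM. The γ-secretase inhibitor LY-411575 was run at 0.5 µM as the reference treatment.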

[5] = target: T3, Prostaglandin E synthase (Homo sapiens, UniProt O14684); assay: Inhibition of mPGES-1-mediated PGE2 formation in interleukin-1beta-stimulated human A549 microsomal membranes preincubated for 15 mins before PGH2 addition by RP-HPLC analysis
T3 sequence (O14684 whole entry): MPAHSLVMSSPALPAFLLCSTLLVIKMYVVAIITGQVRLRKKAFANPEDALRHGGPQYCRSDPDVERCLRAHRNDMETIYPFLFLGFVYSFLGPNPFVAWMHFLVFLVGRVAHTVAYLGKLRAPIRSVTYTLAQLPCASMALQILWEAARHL

[6] = target: T2, Presenilin-1; assay: Activation of wild-type human presenilin-1 stably overexpressed in CHO cells co-expressing wild-type human amyloid precursor protein assessed as amyloid beta 38 formation after 24 hrs by ELISA; assay type: cell-based
[7] = target: T4, Peroxisome proliferator-activated receptor gamma (Homo sapiens) (UniProt P37231); assay: Activation of human PPARgamma ligand binding domain expressed in COS7 cells at 10 uM by dual luciferase reporter gene assay; assay type: cell-based; conditions: COS-7
T4 sequence (whole entry): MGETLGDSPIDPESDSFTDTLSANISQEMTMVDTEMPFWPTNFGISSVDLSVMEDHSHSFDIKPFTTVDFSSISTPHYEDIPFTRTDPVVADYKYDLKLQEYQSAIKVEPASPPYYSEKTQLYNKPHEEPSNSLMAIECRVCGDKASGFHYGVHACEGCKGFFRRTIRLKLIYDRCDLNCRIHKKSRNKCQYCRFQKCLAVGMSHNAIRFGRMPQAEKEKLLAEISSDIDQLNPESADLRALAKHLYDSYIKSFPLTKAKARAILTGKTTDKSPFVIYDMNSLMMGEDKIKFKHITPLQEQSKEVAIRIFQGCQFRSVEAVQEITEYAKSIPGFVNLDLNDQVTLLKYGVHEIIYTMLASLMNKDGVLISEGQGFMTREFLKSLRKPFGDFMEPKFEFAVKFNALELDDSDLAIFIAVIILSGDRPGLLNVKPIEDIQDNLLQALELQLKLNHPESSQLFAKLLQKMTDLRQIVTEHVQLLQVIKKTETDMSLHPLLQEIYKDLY

[8] = target: T5, Polyunsaturated fatty acid 5-lipoxygenase (Homo sapiens, UniProt P09917); assay: Inhibition of 5-LO in human PMNL assessed as reduction in 5-LO product formation pre-incubated for 15 mins before addition of arachidonic acid substrate by HPLC analysis; conditions: read-out: IC50
T5 sequence (P09917 whole entry): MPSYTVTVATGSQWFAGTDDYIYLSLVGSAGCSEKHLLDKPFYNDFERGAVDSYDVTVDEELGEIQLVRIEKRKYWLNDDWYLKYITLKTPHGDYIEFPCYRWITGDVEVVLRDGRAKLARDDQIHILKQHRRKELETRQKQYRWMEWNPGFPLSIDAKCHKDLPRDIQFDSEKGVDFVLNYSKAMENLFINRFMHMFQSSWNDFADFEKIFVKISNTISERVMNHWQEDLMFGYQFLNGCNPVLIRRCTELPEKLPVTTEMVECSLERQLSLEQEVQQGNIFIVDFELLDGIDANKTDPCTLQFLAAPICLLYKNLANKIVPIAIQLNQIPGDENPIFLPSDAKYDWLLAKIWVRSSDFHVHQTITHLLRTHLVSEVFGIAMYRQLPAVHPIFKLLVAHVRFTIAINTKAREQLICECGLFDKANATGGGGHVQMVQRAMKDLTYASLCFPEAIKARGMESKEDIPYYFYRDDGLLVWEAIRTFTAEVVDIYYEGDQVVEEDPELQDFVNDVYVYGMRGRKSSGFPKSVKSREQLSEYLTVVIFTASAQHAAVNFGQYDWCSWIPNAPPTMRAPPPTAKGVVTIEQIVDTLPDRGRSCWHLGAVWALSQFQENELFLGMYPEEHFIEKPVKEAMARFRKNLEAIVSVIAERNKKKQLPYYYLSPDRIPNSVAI

[9] = target: T6, Prostaglandin G/H synthase 2 (Homo sapiens, UniProt P35354); assay: Inhibition of human recombinant COX2-mediated 12-HHT formation preincubated for 5 mins before arachidonic acid addition by HPLC analysis; method in brief: as §1
T6 sequence (P35354 whole entry): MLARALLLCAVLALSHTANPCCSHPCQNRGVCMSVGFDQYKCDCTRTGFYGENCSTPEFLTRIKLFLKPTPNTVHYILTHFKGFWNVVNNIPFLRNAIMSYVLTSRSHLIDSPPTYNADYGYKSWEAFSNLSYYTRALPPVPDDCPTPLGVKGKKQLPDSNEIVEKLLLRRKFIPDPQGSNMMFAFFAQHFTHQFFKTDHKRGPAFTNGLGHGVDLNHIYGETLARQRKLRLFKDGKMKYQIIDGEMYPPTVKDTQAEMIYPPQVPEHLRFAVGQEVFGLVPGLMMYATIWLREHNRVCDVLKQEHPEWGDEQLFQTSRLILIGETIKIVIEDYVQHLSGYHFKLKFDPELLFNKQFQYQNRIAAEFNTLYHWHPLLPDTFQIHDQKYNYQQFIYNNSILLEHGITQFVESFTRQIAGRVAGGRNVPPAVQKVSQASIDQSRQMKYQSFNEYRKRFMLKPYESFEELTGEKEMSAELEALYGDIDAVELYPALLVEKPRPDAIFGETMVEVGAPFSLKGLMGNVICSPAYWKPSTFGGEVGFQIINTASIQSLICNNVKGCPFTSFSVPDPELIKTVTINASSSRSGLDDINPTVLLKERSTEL

[10] = target: T7, Prostaglandin G/H synthase 1 (Ovis aries, UniProt P05979); assay: Inhibition of ovine COX1-mediated 12-HHT formation preincubated for 5 mins before arachidonic acid addition by HPLC analysis; method in brief: as §1
T7 sequence (P05979 whole entry): T1 sequence (whole entry)

[11] = target: T8, Prostaglandin G/H synthase 2 (Homo sapiens) (UniProt P35354); assay: Inhibition of human recombinant COX2-mediated 12-HHT formation assessed as remaining activity at 10 uM preincubated for 5 mins before arachidonic acid addition by HPLC analysis; method in brief: as §1
T8 sequence (whole entry): T6 sequence (P35354 whole entry)

[12] = target: NOTCH-1 signaling (Neurogenic locus notch homolog protein 1) (Homo sapiens, UniProt P46531); assay: Inhibition of NOTCH-1 signaling (unknown origin) expressed in CHO cells at 0.5 uM after 24 hrs by dual luciferase reporter gene assay; assay type: cell-based; conditions: CHO cells expressing NOTCH-1; method in brief: as §2
[13] = Cytotoxicity against human Jurkat cells assessed as reduction in cell viability up to 30 uM after 24 to 48 hrs by MTT assay; assay type: cell-based; conditions: read-out: INH
[14] = target: T4, Peroxisome proliferator-activated receptor gamma (Homo sapiens); assay: Activation of human PPARgamma ligand binding domain expressed in COS7 cells by dual luciferase reporter gene assay relative to 1 uM pioglitazone; assay type: cell-based; conditions: COS-7
[15] = target: T9, Peroxisome proliferator-activated receptor gamma (Homo sapiens, UniProt P37231); assay: Activation of human PPARgamma ligand binding domain expressed in COS7 cells by dual luciferase reporter gene assay; assay type: cell-based, COS-7
T9 sequence (P37231 whole entry): T4 sequence (whole entry)

[16] = target: Gamma-secretase; assay: Inhibition of CHAPSO-solubilized gamma-secretase isolated from human SH-SY5Y P2 cell membranes assessed as reduction in Abeta(1 to 42) peptide generation from recombinant C100Flag substrate by electrochemiluminescence assay
[17] = target: T4, Peroxisome proliferator-activated receptor gamma (Homo sapiens); assay: Activation of human PPARgamma ligand binding domain expressed in COS7 cells at 6 uM by dual luciferase reporter gene assay; assay type: cell-based; conditions: COS-7
[18] = target: T4, Peroxisome proliferator-activated receptor gamma (Homo sapiens); assay: Activation of human PPARgamma ligand binding domain expressed in COS7 cells at 3 uM by dual luciferase reporter gene assay; assay type: cell-based; conditions: COS-7

Chain of Neurogenic locus notch homolog protein 1 (P46531 whole entry): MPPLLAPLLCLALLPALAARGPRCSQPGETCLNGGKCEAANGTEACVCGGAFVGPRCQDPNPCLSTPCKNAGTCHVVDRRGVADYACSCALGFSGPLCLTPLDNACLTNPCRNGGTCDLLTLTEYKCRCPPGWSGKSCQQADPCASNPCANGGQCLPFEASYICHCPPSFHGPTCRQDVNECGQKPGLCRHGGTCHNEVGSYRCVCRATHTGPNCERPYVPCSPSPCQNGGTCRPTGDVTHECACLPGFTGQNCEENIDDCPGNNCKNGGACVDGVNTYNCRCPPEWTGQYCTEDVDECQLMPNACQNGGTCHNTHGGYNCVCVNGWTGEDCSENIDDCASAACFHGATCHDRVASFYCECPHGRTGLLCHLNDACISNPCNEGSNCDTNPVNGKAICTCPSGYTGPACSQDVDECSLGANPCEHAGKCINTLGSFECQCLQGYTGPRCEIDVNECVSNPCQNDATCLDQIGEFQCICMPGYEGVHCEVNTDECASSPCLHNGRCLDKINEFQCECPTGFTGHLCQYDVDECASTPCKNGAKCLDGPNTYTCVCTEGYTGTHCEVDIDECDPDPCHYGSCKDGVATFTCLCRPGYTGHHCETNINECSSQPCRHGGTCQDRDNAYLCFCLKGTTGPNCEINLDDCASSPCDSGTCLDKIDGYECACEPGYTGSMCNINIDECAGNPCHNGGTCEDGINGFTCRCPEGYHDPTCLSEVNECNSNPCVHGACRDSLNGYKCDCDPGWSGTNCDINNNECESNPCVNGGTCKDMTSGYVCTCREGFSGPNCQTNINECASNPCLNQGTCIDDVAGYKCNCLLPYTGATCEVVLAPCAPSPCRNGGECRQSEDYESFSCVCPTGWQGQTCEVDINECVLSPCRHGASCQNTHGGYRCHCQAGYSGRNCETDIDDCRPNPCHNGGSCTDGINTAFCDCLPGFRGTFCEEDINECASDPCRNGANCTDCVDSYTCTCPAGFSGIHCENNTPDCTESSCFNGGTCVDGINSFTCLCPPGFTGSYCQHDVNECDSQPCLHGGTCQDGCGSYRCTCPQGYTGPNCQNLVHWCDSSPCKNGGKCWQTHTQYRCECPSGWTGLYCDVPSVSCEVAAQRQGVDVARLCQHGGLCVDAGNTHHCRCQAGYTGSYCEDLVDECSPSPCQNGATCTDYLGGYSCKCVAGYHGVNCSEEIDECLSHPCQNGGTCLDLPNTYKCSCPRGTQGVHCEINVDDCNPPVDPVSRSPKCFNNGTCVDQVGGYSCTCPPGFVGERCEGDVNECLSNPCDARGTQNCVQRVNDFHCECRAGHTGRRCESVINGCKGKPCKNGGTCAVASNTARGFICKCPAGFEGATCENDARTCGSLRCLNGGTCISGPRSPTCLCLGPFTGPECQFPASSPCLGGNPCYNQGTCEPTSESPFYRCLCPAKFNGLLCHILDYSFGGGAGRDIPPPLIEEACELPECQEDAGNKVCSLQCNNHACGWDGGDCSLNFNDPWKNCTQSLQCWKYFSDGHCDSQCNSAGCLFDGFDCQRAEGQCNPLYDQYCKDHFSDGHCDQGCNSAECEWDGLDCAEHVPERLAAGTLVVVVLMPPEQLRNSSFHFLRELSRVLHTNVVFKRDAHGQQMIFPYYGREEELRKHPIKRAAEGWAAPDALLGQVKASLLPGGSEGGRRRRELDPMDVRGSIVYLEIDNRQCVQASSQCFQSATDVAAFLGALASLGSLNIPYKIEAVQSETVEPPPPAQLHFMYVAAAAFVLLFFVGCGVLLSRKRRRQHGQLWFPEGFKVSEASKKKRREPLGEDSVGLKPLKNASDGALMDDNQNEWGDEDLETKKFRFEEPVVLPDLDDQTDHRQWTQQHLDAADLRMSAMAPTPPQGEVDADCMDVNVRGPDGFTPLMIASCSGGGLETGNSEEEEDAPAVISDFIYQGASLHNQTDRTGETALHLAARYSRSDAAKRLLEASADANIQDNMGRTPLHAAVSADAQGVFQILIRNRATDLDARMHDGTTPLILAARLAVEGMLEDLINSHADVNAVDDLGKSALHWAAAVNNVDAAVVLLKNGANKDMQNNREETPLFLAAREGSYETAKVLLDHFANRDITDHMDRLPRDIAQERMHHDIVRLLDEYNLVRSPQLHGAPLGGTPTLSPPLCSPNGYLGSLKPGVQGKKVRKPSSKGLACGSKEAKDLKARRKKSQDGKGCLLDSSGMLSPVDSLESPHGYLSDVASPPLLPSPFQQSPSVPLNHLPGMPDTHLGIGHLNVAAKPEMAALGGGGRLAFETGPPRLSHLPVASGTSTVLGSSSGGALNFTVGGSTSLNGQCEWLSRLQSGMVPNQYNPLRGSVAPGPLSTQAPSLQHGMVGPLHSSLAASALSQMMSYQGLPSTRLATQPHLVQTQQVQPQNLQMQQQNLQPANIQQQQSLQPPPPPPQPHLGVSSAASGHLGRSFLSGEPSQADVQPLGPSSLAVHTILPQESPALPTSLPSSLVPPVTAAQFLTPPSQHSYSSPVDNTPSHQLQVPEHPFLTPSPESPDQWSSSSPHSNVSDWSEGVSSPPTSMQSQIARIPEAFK
Chain of NOTCH-1 signaling (Neurogenic locus notch homolog protein 1) (P46531 whole entry): as above

Compound | Activity [1] [%] | IC50 [3] [nM] | inhibition (INH) [4] | IC50 [5] [µM] | EC50 [6] [nM] | Activity [7] [%] | IC50 [8] [nM] | IC50 [9] [µM] | IC50 [10] [µM] | Activity [11] [%] | inhibition at 24 h, 0.5 µM [12] [%] | max activation [14] | EC50 ([15]; cos-7) | EC50 ([15]; read-out: EC50) [µM] | IC50 [16] [µM] | Activity [17] [%] | Activity [18] [%] | viability at 24 h [2] [%] | cytotoxicity [13] [%]
CCCC/C(=C\c1cc(OCc2ccc3nc(C(F)(F)F)cc(OC)c3c2)ccc1OCc1ccc(C(F)(F)F)cc1)C(=O)O | 69 | 630 | Not Active | 3 | 1170 | 17 | 200 | > 10 | > 10 | 84.2 |  |  |  |  |  |  |  | > 50 | 
CCCC/C(=C\c1cc(OCC2CCC(C(F)(F)F)CC2)ccc1OCc1ccc(C(F)(F)F)cc1)C(=O)O (stereo not drawn) | 58 | 1000 | Not Active | 2.5 | 1100 |  | 1700 | > 10 | > 10 | 75.3 |  | 158% |  | 2.16 |  |  |  | > 50 | 
C[C@@H](C(=O)O)c1ccc(-c2ccccc2)c(F)c1 [TARENFLURBIL] |  |  |  |  |  |  |  |  |  |  |  |  |  |  | 307 |  |  |  | 
CCCC/C(=C\c1cc(OCc2cc(C(F)(F)F)cc(C(F)(F)F)c2)ccc1OCc1ccc(C(F)(F)F)cc1)C(=O)O | 62.4 | 790 |  | > 10 | 1000 |  | 300 | > 10 | > 10 | 77.3 |  | 103% |  | 4.64 |  |  |  | > 50 | 
CCCC/C(=C\c1cc(OCCc2ccc(C(F)(F)F)cc2)ccc1OCc1ccc(C(F)(F)F)cc1)C(=O)O | 66.3 | 1500 |  | 3.1 | 1300 |  | 500 | > 10 | > 10 | 72.2 |  |  |  |  |  | 72 | 21 |  | > 50

Continued, in another order:

Activity [1] [%] | IC50 [3] [nM] | inhibition (INH) [4] | IC50 [5] [µM] | EC50 [6] [nM] | Activity [7] [%] | IC50 [8] [nM] | IC50 [9] [µM] | IC50 [10] [µM] | Activity [11] [%] | inhibition at 24 h, 0.5 µM [12] [%] | max activation [14] | EC50 ([15]; cos-7) | EC50 ([15]; read-out: EC50) [µM] | IC50 [16] [µM] | Activity [17] [%] | Activity [18] [%] | Compound | viability at 24 h [2] [%] | cytotoxicity [13] [%]
 |  |  |  |  |  |  |  |  |  | > 75 |  |  |  |  |  |  | C[C@H](NC(=O)[C@@H](O)c1cc(F)cc(F)c1)C(=O)N[C@@H]1C(=O)N(C)c2ccccc2-c2ccccc21 |  | 
67.4 | 4600 |  | 9.2 | 2100 |  | 700 | > 10 | > 10 | 91.7 |  | inactive | Not Active |  |  |  |  | CCCC/C(=C\c1cc(OCc2cc3ccccc3s2)ccc1OCc1ccc(C(F)(F)F)cc1)C(=O)O |  | > 50

From ChEMBL document CHEMBL3397016, “SAR-studies of γ-secretase modulators with PPARγ-agonistic and 5-lipoxygenase-inhibitory activity for Alzheimer's disease” (Bioorg Med Chem Lett, 2015)
